Laboratory results as given in ChEMBL document CHEMBL1909521, “A class of novel N-(1-methyl-β-carboline-3-carbonyl)-N'-(aminoacid-acyl)-hydrazines: aromatization leaded design, synthesis, in vitro anti-platelet aggregation/in vivo anti-thrombotic evaluation and 3D QSAR analysis” (Eur J Med Chem, 2011).
Structures can show the parent of a compound that is named as a salt.

Key:
[1] = Antiaggregatory activity in pig platelets assessed as inhibition of adenosine diphosphate-induced platelet aggregation after 5 mins; format: functional, cell-based; settings: Sus scrofa
How it was run: (§1)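 Pig blood (6 pigs) was spun at 1000 rpm for 10 min to give PRP, then 1500 rpm for 10 min to give PPP. PRP was adjusted to 2×10^8 platelets/ml with autologous PPP. Compound (final 100 µM to 0.001 µM, diluted in NS) or NS was added before agonist: ADP 10 µM, AA 350 µM or PAF 0.1 µM final. Aggregation was read optically at 37 °C for 5 min, in sixplicate. IC50 came from the concentration–inhibition curve.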

[2] = Antiaggregatory activity in pig platelets assessed as inhibition of platelet-activating factor-induced platelet aggregation after 5 mins; format: functional, cell-based; settings: Sus scrofa; how it was run: as §1
[3] = Antiaggregatory activity in pig platelets assessed as inhibition of arachidonic acid-induced platelet aggregation after 5 mins; format: functional, cell-based; settings: Sus scrofa; how it was run: as §1
Rattus norvegicus [4] = assay: Antithrombotic activity in Wister rat assessed as reduction of thrombus weight at 10 nmol/kg, po (reference value: 28.21 +/- 1.11 mg); format: functional
Rattus norvegicus [5] = assay: Antithrombotic activity in Wister rat assessed as reduction of thrombus weight at 10 nmol/kg, po (reference value: 31.87 +/- 1.71 mg); format: functional
[6] = Antiplatelet activity in rabbit platelets assessed as inhibition of collagen-induced platelet aggregation; format: functional, cell-based; settings: Oryctolagus cuniculus
Rattus norvegicus [7] = assay: Antithrombotic activity in Wister rat assessed as reduction of thrombus weight at 1 nmol/kg, po (reference value: 31.87 +/- 1.71 mg); format: functional

| SMILES | IC50 [1] [µM] | IC50 [2] [µM] | IC50 [3] [µM] | Activity (Rattus norvegicus [4]) [mg] | Activity (Rattus norvegicus [5]) [mg] | IC50 [6] [µM] | Activity (Rattus norvegicus [7]) [mg] |
| --- | --- | --- | --- | --- | --- | --- | --- |
| Cc1nc(C(=O)NNC(=O)[C@H](CCCCNC(=O)OC(C)(C)C)NC(=O)OC(C)(C)C)cc2c1[nH]c1ccccc12 | 321 | 106 | 3.4 | 19.75 | 22.32 |  |  |
| COc1ccc2c(c1)[nH]c1c(C)nccc12 [HARMINE] |  |  |  |  |  | 130 |  |
| Cc1nc(C(=O)NNC(=O)[C@H](CC(=O)OCc2ccccc2)NC(=O)OC(C)(C)C)cc2c1[nH]c1ccccc12 | 117 | 196 | 5.2 | 18.97 | 21.44 |  |  |
| Cc1nc(C(=O)NNC(=O)[C@@H]2CCCN2C(=O)OC(C)(C)C)cc2c1[nH]c1ccccc12 | 166 | 134 | 20.6 | 20.39 | 23.04 |  |  |
| Cc1nc(C(=O)NNC(=O)[C@H](CO)NC(=O)OC(C)(C)C)cc2c1[nH]c1ccccc12 | 276 | 119 | 19.9 | 18.67 | 21.1 |  |  |
| COc1ccc2c3c([nH]c2c1)C(C)=NCC3 [HARMALINE] |  |  |  |  |  | 130 |  |
| Cc1nc(C(=O)NNC(=O)[C@@H](N)[C@@H](C)O)cc2c1[nH]c1ccccc12 | 24.8 | 20.9 | 5.2 |  |  |  | 23.65 |
| Cc1nc(C(=O)NNC(=O)CNC(=O)OC(C)(C)C)cc2c1[nH]c1ccccc12 | 722 | 348 | 20.7 | 23.74 | 26.83 |  |  |
| Cc1nccc2c1[nH]c1cc(O)ccc12 [HARMOL HYDROCHLORIDE] |  |  |  |  |  | 130 |  |
| Cc1nc(C(=O)NNC(=O)[C@H](CC(C)C)NC(=O)OC(C)(C)C)cc2c1[nH]c1ccccc12 | 31.6 | 1.2 | 3.2 | 21.06 | 23.8 |  |  |
| Cc1nc(C(=O)NNC(=O)[C@@H]2CCCN2)cc2c1[nH]c1ccccc12 | 48.7 | 44.5 | 5.8 |  |  |  | 24.37 |
| Cc1nc(C(=O)NNC(=O)[C@H](Cc2ccc(O)cc2)NC(=O)OC(C)(C)C)cc2c1[nH]c1ccccc12 | 152 | 12.7 | 13 | 21 | 23.73 |  |  |
| Cc1nc(C(=O)NNC(=O)[C@@H](N)CC(=O)OCc2ccccc2)cc2c1[nH]c1ccccc12 | 81.7 | 52.9 | 3.7 |  |  |  | 23.23 |
| Cc1nc(C(=O)NNC(=O)CN)cc2c1[nH]c1ccccc12 | 53.3 | 52.9 | 5.2 |  |  |  | 23.7 |
| Cc1nc(C(=O)NNC(=O)[C@H](Cc2cn(C(=O)OC(C)(C)C)cn2)NC(=O)OC(C)(C)C)cc2c1[nH]c1ccccc12 | 94.6 | 7.7 | 4.8 | 18.87 | 21.32 |  |  |
| CSCC[C@H](N)C(=O)NNC(=O)c1cc2c([nH]c3ccccc32)c(C)n1 | 58.9 | 13.4 | 4.7 |  |  |  | 23.43 |
| Cc1nc(C(=O)NNC(=O)[C@@H](N)Cc2ccc(O)cc2)cc2c1[nH]c1ccccc12 | 74.6 | 37.4 | 1.7 |  |  |  | 18.56 |
| Cc1nc(C(=O)NNC(=O)[C@@H](N)CC(N)=O)cc2c1[nH]c1ccccc12 | 65.8 | 39.7 | 6.2 |  |  |  | 23.97 |
| Cc1nc(C(=O)NNC(=O)[C@@H](N)CC(C)C)cc2c1[nH]c1ccccc12 | 23 | 1.1 | 8.2 |  |  |  | 24.49 |

| SMILES | IC50 [1] [µM] | IC50 [2] [µM] | IC50 [3] [µM] | Activity (Rattus norvegicus [4]) [mg] | Activity (Rattus norvegicus [5]) [mg] | IC50 [6] [µM] | Activity (Rattus norvegicus [7]) [mg] |
| --- | --- | --- | --- | --- | --- | --- | --- |
| Cc1nc(C(=O)NNC(=O)[C@H](Cc2c[nH]c3ccccc23)NC(=O)OC(C)(C)C)cc2c1[nH]c1ccccc12 | 21.7 | 4.3 | 0.6 | 19.04 | 21.52 |  |  |
| Cc1nc(C(=O)NNC(=O)[C@@H](NC(=O)OC(C)(C)C)[C@@H](C)O)cc2c1[nH]c1ccccc12 | 531 | 31.9 | 4.7 | 20.24 | 22.87 |  |  |
| Cc1nc(C(=O)NNC(=O)[C@@H](NC(=O)OC(C)(C)C)C(C)C)cc2c1[nH]c1ccccc12 | 156 | 50 | 3.7 | 24.01 | 24.01 |  |  |
| Cc1nc(C(=O)NNC(=O)[C@H](C)N)cc2c1[nH]c1ccccc12 | 58.9 | 47.4 | 6.7 |  |  |  | 24.39 |
| Cc1nc(C(=O)NNC(=O)[C@@H](N)CCC(=O)OCc2ccccc2)cc2c1[nH]c1ccccc12 | 58.9 | 64.3 | 2.3 |  |  |  | 18.8 |
| Cc1nc(C(=O)NNC(=O)[C@@H](N)Cc2c[nH]c3ccccc23)cc2c1[nH]c1ccccc12 | 28.9 | 19.3 | 8.7 |  |  |  | 24.56 |
| CSCC[C@H](NC(=O)OC(C)(C)C)C(=O)NNC(=O)c1cc2c([nH]c3ccccc32)c(C)n1 | 417 | 52.9 | 21.7 | 18.55 | 20.96 |  |  |
| Cc1nc(C(=O)NNC(=O)[C@H](C)NC(=O)OC(C)(C)C)cc2c1[nH]c1ccccc12 | 118 | 162 | 20 | 20.06 | 22.67 |  |  |
| Cc1nc(C(=O)NNC(=O)[C@H](CCC(=O)OCc2ccccc2)NC(=O)OC(C)(C)C)cc2c1[nH]c1ccccc12 | 524 | 362 | 6.3 | 19.65 | 22.2 |  |  |
| Cc1nc(C(=O)NNC(=O)[C@@H](N)CO)cc2c1[nH]c1ccccc12 | 50.9 | 52.9 | 9 |  |  |  | 24.78 |
| Cc1nc(C(=O)NNC(=O)[C@@H](N)CCCCN)cc2c1[nH]c1ccccc12 | 58.9 | 52.9 | 4.1 |  |  |  | 23.3 |
| CC[C@H](C)[C@H](N)C(=O)NNC(=O)c1cc2c([nH]c3ccccc32)c(C)n1 | 74 | 5.6 | 3.6 |  |  |  | 23.12 |
| Cc1nc(C(=O)NN)cc2c1[nH]c1ccccc12 | 110 | 92.8 | 32.9 |  | 26.66 |  |  |
| Cc1nc(C(=O)NNC(=O)[C@H](CC(N)=O)NC(=O)OC(C)(C)C)cc2c1[nH]c1ccccc12 | 609 | 507 | 19.7 | 21.36 | 24.14 |  |  |
| CC[C@H](C)[C@H](NC(=O)OC(C)(C)C)C(=O)NNC(=O)c1cc2c([nH]c3ccccc32)c(C)n1 | 51.1 | 1.4 | 2.4 | 20.62 | 23.3 |  |  |
| Cc1nc(C(=O)NNC(=O)[C@@H](N)Cc2cnc[nH]2)cc2c1[nH]c1ccccc12 | 25.7 | 42.5 | 0.2 |  |  |  | 18.1 |
| c1ccc2c(c1)[nH]c1cnccc12 [NORHARMANE] |  |  |  |  |  | 130 |  |
| Cc1nccc2c1[nH]c1ccccc12 [HARMAN] |  |  |  |  |  | 130 |  |
| CC1=NCCc2c1[nH]c1cc(O)ccc21 [HARMALOL] |  |  |  |  |  | 130 |  |
